# Measured values published in ChEMBL document CHEMBL4043283, “Discovery and Preclinical Development of IIIM-290, an Orally Active Potent Cyclin-Dependent Kinase Inhibitor” (J Med Chem, 2018).
# The source made the active and inactive calls. The calls are words filed in the database; no cut-off is given here.
# Key:
# [1] = test system: Salmonella typhimurium; test: Mutagenicity in Salmonella typhimurium TA100 at 50 ug/plate in absence of liver S9 fraction by Ames test; format: toxicity; details: salmonella enterica subsp. enterica serovar typhimurium
# [2] = Half life in mouse hepatocytes at 3 uM after 180 mins by LC-MS/MS analysis; format: ADME, cell-based, Hepatocyte
# [3] = Tmax in Sprague-Dawley rat at 10 mg/kg, po by LC-MS/MS analysis; format: ADME, organism-based; details: in vivo
# [4] = test system: Salmonella typhimurium; test: Mutagenicity in Salmonella typhimurium TA98 at 50 ug/plate in presence of liver S9 fraction by Ames test; format: toxicity; details: salmonella enterica subsp. enterica serovar typhimurium
# [5] = biological target: Cytochrome P450 2C9 (Homo sapiens, UniProt P11712); test: Inhibition of human CYP2C9 using fluorogenic substrate preincubated with co-factor for 10 mins followed by enzyme-substrate addition by fluorometric method; format: ADME
# Outline: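 Cofactor plus test item or vehicle, in triplicate, preincubated 10 min at 37 °C; prewarmed enzyme–substrate mix added and incubated at 37 °C with shaking. Quench: acetonitrile (CYP2C19, CYP3A4) or 0.25 M Tris in 60% methanol (CYP2C9, CYP2D6). Metabolite fluorescence read; % inhibition computed against enzyme controls and enzyme-free blanks.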
# [6] = Chemical stability of compound in SGF at pH 1.2 assessed as parent compound remaining after 8 hrs by HPLC method; format: physicochemical; details: read-out: Stability
# [7] = test system: Mus musculus; test: Toxicity in Swiss albino mouse allografted with Swiss mouse EAC assessed as mortality at 70 to 100 mg/kg, po administered for 9 day; format: organism-based; details: in vivo, 216 h
# [8] = Intrinsic clearance in dog hepatocytes assessed per million cells at 3 uM after 180 mins by LC-MS/MS analysis; format: ADME, cell-based, Canis lupus familiaris, Hepatocyte; details: read-out: CLH
# Outline: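 Intrinsic clearance obtained from substrate disappearance over time, reported per mg protein (microsomes, S9) or per 10^6 cells (hepatocytes).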
# [9] = test system: Liver; test: Drug uptake in BALB/c mouse liver at 30 mg/kg, po after 8 hrs; format: ADME, organism-based; details: in vivo
# [10] = test system: Salmonella typhimurium; test: Mutagenicity in Salmonella typhimurium TA1535 at 50 ug/plate in presence of liver S9 fraction by Ames test; format: toxicity; details: salmonella enterica subsp. enterica serovar typhimurium
# [11] = AUC in Sprague-Dawley rat at 10 mg/kg, po by LC-MS/MS analysis; format: ADME, organism-based; details: in vivo
# [12] = test system: Tyrosine-protein kinase ABL1 (Homo sapiens), P00519 [H396P]; test: Inhibition of partial length human ABL1 H396P mutant expressed in mammalian expression system at 0.5 uM by KINOMEscan method relative to control
# Outline: (§1)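 Competition binding screen (KINOMEscan) at 0.5 μM; primary binding read out as % of control, lower values indicating stronger interaction.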
# [13] = Chemical stability of compound in SIF at pH 6.8 assessed as parent compound remaining after 8 hrs by HPLC method; format: physicochemical; details: read-out: Stability
# [14] = test system: MIA PaCa-2; test: Induction of apoptosis in human MIAPaCa2 cells assessed as chromatin condensation in nuclei after 24 hrs by scanning electron microscopy; format: functional, cell-based
# Outline: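 Cells exposed to different compound concentrations for 24 h on coverslips, fixed in 2.5% glutaraldehyde in 0.1 M phosphate buffer pH 7.2 (4 °C, 24 h), postfixed in 1% OsO4 4 h, ethanol-dehydrated, critical-point dried with HMDS, gold-coated, imaged at 20 kV.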
# [15] = Growth inhibition of HGF after 48 hrs by MTT assay; format: cell-based; details: human, HGF cells
# [16] = test system: MIA PaCa-2; test: Disruption of mitochondrial membrane potential in human MIAPaCa2 cells by Rh123 dye-based assay; format: functional, cell-based
# [17] = test system: Salmonella typhimurium; test: Mutagenicity in Salmonella typhimurium TA1537 at 50 ug/plate in presence of liver S9 fraction by Ames test; format: toxicity; details: salmonella enterica subsp. enterica serovar typhimurium
# [18] = Half life in dog hepatocytes at 3 uM after 180 mins by LC-MS/MS analysis; format: ADME, cell-based, Canis lupus familiaris, Hepatocyte
# [19] = Pancreas to plasma partition coefficient, Kp of the compound in Sprague-Dawley rat at 30 mg/kg, po measured at 8 hrs; format: ADME, organism-based; details: pancreas and plasma
# [20] = test system: MOLT-4; test: Growth inhibition of human MOLT4 cells after 48 hrs by MTT assay; format: functional; details: MOLT-4, 48 h
# Outline: (§2)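 Cancer cell lines sourced from the National Cancer Institute (USA). Cells kept in appropriate growth medium at 37 °C, 95% humidity, 5% CO2. Antiproliferation read by tetrazolium (MTT) assay. GI50 values were determined only for compounds selected after an initial single-concentration screen.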
# [21] = Intrinsic clearance in mouse hepatocytes assessed per million cells at 3 uM after 180 mins by LC-MS/MS analysis; format: ADME, cell-based, Hepatocyte; details: read-out: CLH
# [22] = test system: PC-3; test: Growth inhibition of human PC3 cells after 48 hrs by MTT assay; format: functional; details: PC-3, 48 h; outline: as §2
# [23] = test system: MIA PaCa-2; test: Induction of apoptosis in human MIAPaCa2 cells assessed as caspase-3 cleavage by Western blot method; format: functional, cell-based
# Outline: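 Lysate protein quantified against a BSA standard; 70 μg resolved by SDS-PAGE, transferred to PVDF overnight at 4 °C, 30 V; blocked 1 h in 5% nonfat milk/TBST; primary antibodies 2–4 h, HRP anti-mouse secondary 1 h; ECL detection on X-ray film.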
# [24] = Volume of distribution in BALB/c mouse at 1 mg/kg, iv by LC-MS/MS analysis; format: ADME, organism-based; details: in vivo
# [25] = biological target: Non-receptor tyrosine-protein kinase TYK2 (Homo sapiens) (UniProt P29597); test: Inhibition of partial length wild type human Tyk2 expressed in mammalian expression system at 0.5 uM by KINOMEscan method relative to control; outline: as §1
# [26] = Pancreas to plasma partition coefficient, Kp of the compound in BALB/c mouse at 30 mg/kg, po measured at 0.5 hrs; format: ADME, organism-based; details: pancreas and plasma
# [27] = Thermodynamic equilibrium solubility of compound in SGF at pH 1.2 after 5 hrs by shake flask method; format: physicochemical; details: read-out: Therm_solubility
# [28] = Protein binding in rat plasma at 3 uM after 5 hrs by equilibrium dialysis method; format: ADME, cell-free; details: read-out: PPB (converted)
# [29] = Thermodynamic equilibrium solubility of compound in PBS at pH 7.4 after 5 hrs by shake flask method; format: physicochemical; details: read-out: Therm_solubility
# [30] = biological target: Citron Rho-interacting kinase (Homo sapiens) (UniProt O14578); test: Inhibition of partial length wild type human CIT expressed in bacterial expression system at 0.5 uM by KINOMEscan method relative to control; outline: as §1
# [31] = Cmax in BALB/c mouse at 10 mg/kg, po by LC-MS/MS analysis; format: ADME, organism-based; set-up: dose 10 mg/kg, route oral; details: in vivo
# [32] = biological target: Cytochrome P450 2D6 (Homo sapiens, UniProt P10635); test: Time-dependent inhibition of human CYP2D6 at 2 uM using fluorogenic substrate by fluorometric method; format: ADME
# [33] = Half life in monkey liver S9 fraction preincubated for 5 mins followed by NADPH addition measured after 30 mins by LC-MS/MS analysis; format: ADME, tissue-based, Macaca mulatta; details: rhesus monkey
# [34] = AUC in Sprague-Dawley rat at 3 mg/kg, po by LC-MS/MS analysis; format: ADME, organism-based; details: in vivo
# [35] = test system: BT-549; test: Growth inhibition of human BT549 cells after 48 hrs by MTT assay; format: functional; details: BT-549, 48 h; outline: as §2
# [36] = test system: MCF7; test: Growth inhibition of human MCF7 cells after 48 hrs by MTT assay; format: functional; details: MCF7, 48 h; outline: as §2
# [37] = Tmax in Sprague-Dawley rat at 30 mg/kg, po by LC-MS/MS analysis; format: ADME, organism-based; details: in vivo
# Chain of Non-receptor tyrosine-protein kinase TYK2 (Homo sapiens) (P29597 whole entry): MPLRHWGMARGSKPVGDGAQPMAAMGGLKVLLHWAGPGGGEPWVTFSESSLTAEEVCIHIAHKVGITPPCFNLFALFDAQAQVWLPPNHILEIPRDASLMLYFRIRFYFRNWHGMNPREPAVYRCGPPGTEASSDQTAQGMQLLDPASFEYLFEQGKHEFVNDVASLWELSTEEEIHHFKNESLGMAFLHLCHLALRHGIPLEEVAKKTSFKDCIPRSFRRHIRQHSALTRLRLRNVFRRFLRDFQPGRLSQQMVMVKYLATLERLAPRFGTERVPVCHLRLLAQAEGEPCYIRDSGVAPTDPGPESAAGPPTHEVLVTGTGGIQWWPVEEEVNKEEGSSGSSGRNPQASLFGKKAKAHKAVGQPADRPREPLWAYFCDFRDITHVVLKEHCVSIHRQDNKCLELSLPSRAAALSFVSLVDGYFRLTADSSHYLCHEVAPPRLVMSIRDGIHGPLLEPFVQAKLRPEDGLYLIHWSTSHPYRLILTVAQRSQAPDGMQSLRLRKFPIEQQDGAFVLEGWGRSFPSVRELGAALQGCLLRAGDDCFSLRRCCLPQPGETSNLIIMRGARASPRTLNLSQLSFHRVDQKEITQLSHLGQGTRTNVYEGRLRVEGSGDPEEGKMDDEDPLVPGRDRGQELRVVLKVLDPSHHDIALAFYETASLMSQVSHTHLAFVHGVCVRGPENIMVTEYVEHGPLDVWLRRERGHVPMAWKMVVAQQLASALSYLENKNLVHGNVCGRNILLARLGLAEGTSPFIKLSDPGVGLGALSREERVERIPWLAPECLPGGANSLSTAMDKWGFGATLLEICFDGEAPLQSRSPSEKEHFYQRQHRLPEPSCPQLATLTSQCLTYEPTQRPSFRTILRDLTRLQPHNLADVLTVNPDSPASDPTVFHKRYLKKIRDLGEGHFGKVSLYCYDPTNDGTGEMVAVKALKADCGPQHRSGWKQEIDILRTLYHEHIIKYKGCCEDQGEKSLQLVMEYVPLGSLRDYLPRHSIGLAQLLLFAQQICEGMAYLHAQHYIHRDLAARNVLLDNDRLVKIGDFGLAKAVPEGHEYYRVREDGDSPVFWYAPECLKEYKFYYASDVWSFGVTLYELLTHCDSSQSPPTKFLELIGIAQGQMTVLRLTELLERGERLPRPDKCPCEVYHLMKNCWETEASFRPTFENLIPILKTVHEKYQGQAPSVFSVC
# Chain of Cytochrome P450 2C9 (P11712 whole entry): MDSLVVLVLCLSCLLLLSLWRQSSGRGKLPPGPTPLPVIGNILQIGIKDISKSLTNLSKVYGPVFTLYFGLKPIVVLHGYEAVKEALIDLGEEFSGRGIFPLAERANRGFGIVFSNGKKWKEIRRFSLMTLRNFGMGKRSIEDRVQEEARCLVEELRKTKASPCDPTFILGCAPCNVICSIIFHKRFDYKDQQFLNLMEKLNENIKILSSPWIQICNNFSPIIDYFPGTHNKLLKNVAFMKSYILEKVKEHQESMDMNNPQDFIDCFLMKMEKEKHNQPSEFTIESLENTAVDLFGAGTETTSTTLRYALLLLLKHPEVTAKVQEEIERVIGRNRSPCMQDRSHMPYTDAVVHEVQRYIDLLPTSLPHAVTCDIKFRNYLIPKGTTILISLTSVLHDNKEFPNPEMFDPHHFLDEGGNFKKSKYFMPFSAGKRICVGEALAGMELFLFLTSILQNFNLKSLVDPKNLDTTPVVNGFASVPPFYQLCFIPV
# Chain of Citron Rho-interacting kinase (Homo sapiens) (O14578 whole entry): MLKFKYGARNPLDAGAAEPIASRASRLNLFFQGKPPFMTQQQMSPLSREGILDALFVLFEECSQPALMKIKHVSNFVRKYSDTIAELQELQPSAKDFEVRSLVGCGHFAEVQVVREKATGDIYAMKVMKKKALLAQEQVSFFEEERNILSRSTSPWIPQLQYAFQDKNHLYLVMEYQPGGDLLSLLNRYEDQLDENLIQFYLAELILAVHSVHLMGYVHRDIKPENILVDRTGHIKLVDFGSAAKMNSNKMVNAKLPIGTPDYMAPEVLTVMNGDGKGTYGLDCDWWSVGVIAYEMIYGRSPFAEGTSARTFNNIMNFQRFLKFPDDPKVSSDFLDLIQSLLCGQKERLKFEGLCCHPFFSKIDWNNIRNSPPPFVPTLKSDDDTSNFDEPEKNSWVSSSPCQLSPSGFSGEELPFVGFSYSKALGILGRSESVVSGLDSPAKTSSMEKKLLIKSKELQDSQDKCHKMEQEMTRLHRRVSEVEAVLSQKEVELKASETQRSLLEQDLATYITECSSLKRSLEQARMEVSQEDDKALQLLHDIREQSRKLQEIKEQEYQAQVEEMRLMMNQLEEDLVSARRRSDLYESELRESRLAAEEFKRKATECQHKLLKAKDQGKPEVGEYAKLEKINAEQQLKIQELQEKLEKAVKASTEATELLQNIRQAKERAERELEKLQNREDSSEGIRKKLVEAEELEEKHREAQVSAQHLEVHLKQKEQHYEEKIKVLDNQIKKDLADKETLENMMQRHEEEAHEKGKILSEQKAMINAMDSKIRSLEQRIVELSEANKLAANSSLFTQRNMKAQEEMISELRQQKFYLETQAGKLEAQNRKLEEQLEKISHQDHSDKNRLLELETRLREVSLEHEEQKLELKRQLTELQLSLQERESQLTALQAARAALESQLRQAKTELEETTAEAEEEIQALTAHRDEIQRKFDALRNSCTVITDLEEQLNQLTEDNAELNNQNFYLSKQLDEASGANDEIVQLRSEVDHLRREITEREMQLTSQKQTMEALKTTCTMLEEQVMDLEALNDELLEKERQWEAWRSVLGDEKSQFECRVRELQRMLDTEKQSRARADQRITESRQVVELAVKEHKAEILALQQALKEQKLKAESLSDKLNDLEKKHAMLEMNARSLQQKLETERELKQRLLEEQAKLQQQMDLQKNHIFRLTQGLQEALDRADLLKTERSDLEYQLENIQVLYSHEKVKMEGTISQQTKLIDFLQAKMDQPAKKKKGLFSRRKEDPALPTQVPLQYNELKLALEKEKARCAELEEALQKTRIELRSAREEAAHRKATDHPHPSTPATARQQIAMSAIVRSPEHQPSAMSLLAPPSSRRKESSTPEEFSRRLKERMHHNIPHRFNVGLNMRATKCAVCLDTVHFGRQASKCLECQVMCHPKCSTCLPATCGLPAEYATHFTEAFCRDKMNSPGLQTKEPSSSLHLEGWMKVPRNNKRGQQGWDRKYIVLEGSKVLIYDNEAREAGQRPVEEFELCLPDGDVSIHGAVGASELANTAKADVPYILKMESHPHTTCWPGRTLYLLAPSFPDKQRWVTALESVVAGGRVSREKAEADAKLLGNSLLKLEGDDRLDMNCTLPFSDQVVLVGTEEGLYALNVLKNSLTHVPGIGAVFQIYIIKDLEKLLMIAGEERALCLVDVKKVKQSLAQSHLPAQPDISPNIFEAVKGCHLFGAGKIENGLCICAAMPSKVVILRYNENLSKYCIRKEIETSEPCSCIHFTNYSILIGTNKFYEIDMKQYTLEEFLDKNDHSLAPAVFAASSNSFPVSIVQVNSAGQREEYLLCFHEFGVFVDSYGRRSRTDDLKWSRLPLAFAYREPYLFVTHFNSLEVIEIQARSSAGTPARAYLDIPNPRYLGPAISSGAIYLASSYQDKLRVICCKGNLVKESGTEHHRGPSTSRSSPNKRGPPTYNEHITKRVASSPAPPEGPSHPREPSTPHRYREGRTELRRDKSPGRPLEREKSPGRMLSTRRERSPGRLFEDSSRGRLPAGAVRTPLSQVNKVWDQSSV
# Chain of Cytochrome P450 2D6 (P10635 whole entry): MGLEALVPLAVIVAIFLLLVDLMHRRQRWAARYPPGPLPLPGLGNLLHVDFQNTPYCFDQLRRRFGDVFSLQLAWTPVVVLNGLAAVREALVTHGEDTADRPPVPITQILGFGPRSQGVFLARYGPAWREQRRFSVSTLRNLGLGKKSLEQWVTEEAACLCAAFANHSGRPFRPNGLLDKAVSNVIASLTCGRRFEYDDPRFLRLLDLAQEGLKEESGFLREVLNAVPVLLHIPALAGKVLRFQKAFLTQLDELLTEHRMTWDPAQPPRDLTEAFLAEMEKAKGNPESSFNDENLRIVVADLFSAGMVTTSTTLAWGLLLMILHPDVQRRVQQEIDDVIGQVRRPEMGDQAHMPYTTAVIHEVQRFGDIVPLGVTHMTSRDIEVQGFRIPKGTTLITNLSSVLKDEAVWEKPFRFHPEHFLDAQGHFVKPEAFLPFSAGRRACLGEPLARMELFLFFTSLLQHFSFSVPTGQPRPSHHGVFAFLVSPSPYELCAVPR
smiles,measurement,setting,value
CN1CC[C@H](c2c(O)cc(O)c3c(=O)cc(/C=C/c4c(Cl)cccc4Cl)oc23)[C@H](O)C1,Activity,[1],Non-Toxic
same,half-life at 3 µM,[2],3.1 h
same,Tmax,[3],1.75 h
same,Activity,[4],Non-Toxic
same,IC50,[5],> 20 µM
same,remaining at 8 h,[6],100%
same,Activity,[7],Non-Toxic
same,hepatocyte CLint at 3 µM,[8],12.3 µL/min/1e6 cells
same,Drug uptake,[9],Active
same,Activity,[10],Non-Toxic
same,AUC,[11],5.68 µM·h
same,inhibition,[12],> 98%
same,remaining at 8 h,[13],100%
same,Activity,[14],Active
same,GI50 at 48 h,[15],18 µM
same,Activity,[16],Active
same,Activity,[17],Non-Toxic
same,half-life at 3 µM,[18],4.68 h
same,Kp at 8 h,[19],10.5
same,GI50,[20],0.5 µM
same,hepatocyte CLint at 3 µM,[21],14.9 µL/min/1e6 cells
same,GI50,[22],3 to 6 µM
same,Activity,[23],Dose-dependent effect
same,Vd,[24],26.2 L/kg
same,inhibition,[25],> 98%
same,Kp at 0.5 h,[26],14.2
same,solubility thermodynamic at 5 h,[27],8.81 µg/mL
same,"fraction unbound at 5 h, 3 µM",[28],0.046
same,solubility thermodynamic at 5 h,[29],2.29 µg/mL
same,inhibition,[30],> 98%
same,Cmax,[31],670 to 1290 nM
same,TDI,[32],Not Active
same,half-life,[33],0.933 h
same,AUC,[34],1.44 µM·h
same,GI50,[35],5 µM
same,GI50,[36],4 µM
same,Tmax,[37],1 h
